According to the EternaBench riboswitch data:

Test system: MS2 coat protein
Test: apparent Kd, MS2 coat protein; higher = weaker binding; RNA-MaP array; FMN 200 µM where present
Method in brief: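 SNAP-549-labelled MS2 coat protein, doubled from 0.7 or 1.5 nM to 3 µM, was titrated over designs transcribed by stalled E. coli RNA polymerase on Illumina sequencing-chip clusters. Titrations were run without and then with constant ligand in 100 mM Tris-HCl pH 7.5, 80 mM KCl, 4 mM MgCl2, BSA, DTT, yeast tRNA and Tween-20. The apparent Kd is the median of filtered per-cluster fits to green signal normalised to red-channel RNA signal and control-cluster median Fmax.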

[1] = designed as: OFF switch for flavin mononucleotide, no ligand
[2] = ligand present: flavin mononucleotide, designed as: OFF switch for flavin mononucleotide
[3] = designed as: ON switch for flavin mononucleotide, no ligand
[4] = ligand present: flavin mononucleotide, designed as: ON switch for flavin mononucleotide

Sequence | apparent Kd [1] | apparent Kd [2] | apparent Kd [3] | apparent Kd [4]
GGGCCACAUGAGGAUCACCCAUGUAAGGAUAUGCUAGGGAUGGAAAAAAUUUCGCUAGGCAGAAGGUACUAAAG | 32 nM | 55.6 nM |  | 
AAAGUGUGAAGCAGGGUGCUACAUGAGGAUCACCCAUGUCGGAGAAGGGCGCCGUUUCGCAGGGUGUAGGAUAUCUGGCGUGCA | 132 nM | 109 nM |  | 
AGGCUUGCCACAGGAUAUGCUGACAUGAGAGAAGCAGAAGGGUGGUCGACGUUUUGGCGACAUGAGGAUCACCCAUGUUAGCGU |  |  | 178 nM | 28.3 nM
ACUAGAUGAGGAUAUGCAUAUUUUCGUGUUCUUCUAGGUUAACAUGAGGAUCACCCAUGUAGAAGGCGUCUAUG | 21.1 nM | 47.6 nM |  | 
CCGUAGUACUGGGAUCCGGGCCUACAUGAGGAUCACCCAUGUCAGGAUAUACGCGAGAUAAAUACGUAGAAGGGACACAGAUGA | 19.7 nM | 33.1 nM |  | 
AUAAUUUUAUAUAUCUUAUUUAUCAGAAGGCAUAACAUGAGGAUCACCCAUGUAUAUUAUAGUUAUGAGGAUAUGAUUUAGUUA | 8.04 nM | 8.85 nM |  | 
AUACAUGAGGAUCACCCAUGUAAUUAAUUAAUUAAUAAGAUCUAGGAUAUCAGCUCGUUUAGAGCUGAGAAGGAGAUCACAUGU |  |  | 23.4 nM | 13.1 nM
UCGGCGCGAGGAUAUGCGGUUCCUGCUUCGGGCCGGAGCGUACAUGAGGAUCACCCAUGUAGAAGGCGCGCCGC | 14.2 nM | 14.6 nM |  | 
AGAGACUUGGGAGGAUAUGCCUGAUGGACACGGGCAGAAGGCCCAAACAUGAGGAUCACCCAUGUAUCUACGCCUUGAACGGGC |  |  | 236 nM | 17.7 nM
CAGUCUACAGGAUAUACAUGAGGAUCACCCAUGUGUAUCAACCUUCUGUAAUCCUCAUGUAGAAGGGUAGACUG | 16.3 nM | 13.7 nM |  | 
AAACAUGUCCGAGGAUAUCUGGAAACAUUUUCAAGAGAAGGCGGACAUGAGGAUCACCCAUGUCUCUCCUCAUCCACUACAAAU | 9.59 nM | 60.6 nM |  | 
GUUGCUUUCCGAGGAUAUUCCGGGCGUGGCUAUACAUGAGGAUCACCCAUGUGGCGGCCGCCUAGGGAGAAGGCGGGCUGCUUC |  |  | 15.9 nM | 15.7 nM
UGCCGUAGAGGAUAUACAUUGAAUUAGAUUCAUGUAAAACUACAUGAGGAUCACCCAUGUAGAAGGCUAUGGCU | 16.6 nM | 24.5 nM |  | 
AUUUUAAAGGGAGGAUAUACAUGAGGAUCACCCAUGUAAACAUGAGGAUCACCCUUGUAAACAAUGUAGAAGGCCUAAAUCUAU | 13 nM | 16.1 nM |  | 
GCGUACAUAUCAGGAUAUCAUAUAAUUGUUUAACUCAGUGUAUACAUGAGGAUCACCCAUGUUCUUGAGAAGGGAUAUGUACGC | 9.08 nM | 9.76 nM |  | 
GAAAGGGCAGGAUAUGCAGAGAGAGAGAGAGAGAGAAAAAAACAUGAGGAUCACCCAUGUAGAAGGGCCGAAAG | 34.8 nM | 39.1 nM |  | 
GGAUGCCGCUCAGGAUAUGUGGGUUGUCUAGUAUUUAGAUUCCACAUGAGGAUCACCCAUGUAACACAGAAGGGAGAUGGUGAU |  |  | 214 nM | 22.7 nM
GUCAGCUCGUGAGGAUAUACAACACUGCUUCGGCAGUGUAUUAAGAUCACAUGAGGAUCACCCAUGUAGAAGGCACGAACUGAU | 12.9 nM | 212 nM |  | 
UGUCGGAGCAGAGGAUAUUACAUGAGGAUCACCCAUGUAUGAACGAAUAGCUGGAAACAGCAAUGUAAGAAGGCUGCUCCGACA | 6 nM | 10.4 nM |  | 
AGUGUCAUCGAGAAGGCCCUGACAUGAGGAUCACCCAUGUUGUUACAUGGGAGGAUAUCGAUGAUACAGCUACGUUUCGUAGCA |  |  | 12.8 nM | 5.05 nM
GCGUUAUUGUAGAAGGUACAUGAAUAUAUUUAAUACCUCAAGUAACAUGAGGAUCACCCAUGUAGUAAGGAUAUACAUAUACGC |  |  | 69.4 nM | 52.4 nM
UGCAGACGAGGAUAUGAUGUCAUAGACAUGAGGAUCACCCAUGUGAUCAAUUAAUUAAGAUCAGAAGGCGUCUGCA | 315 nM | 218 nM |  | 
UGGUACUAGGGAGGAUAUUGGAAGAUACAUGAGGAUCACCCAUGUUUAAGAAUGCCGAGAGGCAACUAGAAGGCCCUAGUACCU |  |  | 8.37 nM | 5.09 nM
AUUUUGUCAGGAUAUGAGUAGUAGGACGAAAGUGUUAUUAUUUAGAAGGGACAUGAGGAUCACCCAUGUUCCUC | 12.7 nM | 16.2 nM |  | 
UUAUAAAAGCAGAAGGGCCGAUUAAGGAUCCGCAUGGCGCUGGACAUGAGGAUCACCCAUGUAAGGCAGGAUAUGCAAAAUAAG | 458 nM | 24.8 nM |  | 
UAUGUAUUCGUAGGAUAUCCGUUGAAACCGUGUGGAGAAGGACGAACAUGAGGAUCACCCAUGUAUCAUGGUGUAGACAAUUUU | 75.3 nM | 288 nM |  | 
UGCAGACAUGAGGAUCACCCAUGUCAGGAUAUUGGACUAUGCAAUGUAUUGUUAGUACCAAGAAGGGACCCGUC | 31.8 nM | 27.2 nM |  | 
GGUACGCAUGUAGGAUAUCGAGCUCAAAGAGCUCGAGAAGGACAUGAGGAUCACCCAUGUCGUCACAGACAGUGACGGCGUACC | 20 nM | 38.7 nM |  | 

Sequence | apparent Kd [1] | apparent Kd [2] | apparent Kd [3] | apparent Kd [4]
GGUCCAACAUGAGGAUAUAGCACCUUAUUGGUGCUAGAAGGCGUGUCGGUAGACAUGAGGAUCACCCAUGUAUUACAUUGGACC |  |  | 93.2 nM | 22.4 nM
CCGGCGGGAGGAUAUACAUGAGGAUCACCCAUGUGCUUCAGCUAGGAGACUAGCAUUGGUAGAAGGCCCGCCGG | 19 nM | 160 nM |  | 
CAGUUCUGAGGAUAUCCACCCUCGUACAUGAGGAUCACCCAUGUUUCCCUCUGGGCUUUCGGAGAAGGCAGGUAUC | 51.4 nM | 50.4 nM |  | 
CGGAAACAAGGAUAUACAUGAGGAUCACCCAUGUCGCUAACUGCGCUCUUGUGAUCCGGUAGAAGGUGUGAAUA | 29.8 nM | 41 nM |  | 
UACAUUACUUAGAAGGGAUAUAUAUAAUUUUAGUCAGGAUAUAGAUACAGUACAACAUGAGGACAUGAGGAUCACCCAUGUAUU |  |  | 29.8 nM | 20.8 nM
UGAUCGAGAGAUCUUAGAUUCUGGUAGGAUAUACAUAUUGUAAUAUAGACAUGAGGAUCACCCAUGUAGAAGGACUAGAGUCUA | 6.6 nM | 11.5 nM |  | 
GACUCGAAUGUAGGAUAUGCUGAGGAAUACUCAGCAGAAGGACAUGAGGAUCACCCAUGUCAAUGAGUGAAUAAUAAACGAGUC | 29.2 nM | 224 nM |  | 
GCGUUCUUGUAGAAGGUACAUACGACAUCUUAUAAACGCUUGACACAUGAGGAUCACCCAUGUUGUAAGGAUAUACAUGAACGC |  |  | 6.82 nM | 7.03 nM
GGUAGGAUCGCAGGAUAUGCUAUCCUUUGGGUAGCAGAAGGGUGAUAACAUGAGGAUCACCCAUGUCCUACCGGGCGUGAGCCC |  |  | 57.8 nM | 1590 nM
GUCCUACAUGAGGAUCACCCAUGUCAGGAUAUGUAGCGUCCGGGCCAUAAGGCUCGGAGCAGAAGGGACAGGUG | 13.8 nM | 18.2 nM |  | 
CGGCGGAAAGGAUAUGCAGUUAUAUCAAAAUGUGGGCCACGACAUGAGGAUCACCCAUGUAGAAGGUUCAGCCG | 16 nM | 13.4 nM |  | 
UAGAUGGGAGGAUAUGCAUAGAUACAGAUUCAUGUAGUGCUACAUGAGGAUCACCCAUGUAGAAGGCCCGUCUU | 21.2 nM | 225 nM |  | 
GAGCGAAAGCUCAAUGUCGAUAGCAGAAGGACAUGCAAUAACAUGAAAACAUGAGGAUCACCCAUGUAGGAUAUGCUAUCGACU | 6.65 nM | 44.5 nM |  | 
AUAUGAAAGAUAGGAUAUACUGAGGUUGAAUGGGUAGAAGGAUCGAUAGUGAAGAAUACAUGAGGAUCACCCAUGUUGUGGAUU |  |  | 556 nM | 209 nM
GUUGAGCGUGCUACGCAAAAUAACGCAGAAGGCCAACAUGAGGAUCACCCAUGUAAACGAAAGAUGGAGGAUAUGCGGUUUGGC |  |  | 50.4 nM | 6.81 nM
UUAUACGUUGAGGAUAUGCGACUUAGUAUAGUUGUAGAAGGCGAUACAUGAGGAUCACCCAUGUUUAUGGGCAU | 220 nM | 300 nM |  | 
UAAACGUUCUAGAAGGUGCUUUUGUUAAACAAGCAAGGAUAUAGACAUGAGGAUCACCCAUGUCUUUAAGACAUCGACAUACUU | 7.91 nM | 8.63 nM |  | 
AACAAUCUAUCUGAGGAUAUCAUGUCAAAGACAUGAGGAUCACCCAUGUACCAGGAAACUGGUUAUGAGAAGGCAGAUAGAUUGA |  |  | 1260 nM | 54.8 nM
AUGUGGUGCGUAGGAUAUCAUUGAGGGUCACCCUGAGAAGGACGUGAGGACAUGAGGAUCACCCAUGUGGAUCACCCAUGUCAU | 245 nM | 288 nM |  | 
GAUUCGCGUGAGAAGGACAUGAGGAUCACCCAUGUAGGAUAUCACGGUCCUUAGAGGAUUUCAAACCGUACUGGGUCAUAGUGU |  |  | 15.2 nM | 6.7 nM
AUAAGUCGAGGAUAUACAAAAUGCUAGCGAAAGCUAGCAUAACAUGAGGAUCACCCAUGUAGAAGGCGACAAUA | 24.5 nM | 26.1 nM |  | 
GAAUUCGCAUGAGGAUAUGCACUCAUUUCAUGUGCAGAAGGUAUAUCAUUAGACAUGAGGAUCACCCAUGUAUUGGUCAUUAAC |  |  | 15.2 nM | 14 nM
CUUACACAUGAGGAUCACCCAUGUGAGGAUAUGCGUACGUUGUCCGUAGGCGACGUGCGCAGAAGGCGCUUGGU | 61.6 nM | 62 nM |  | 
AGUAGAUCAGGAUAUACAUAAAUGAUAAUUAUGUACCUAAUACAUGAGGAUCACCCAUGUAGAAGGGAUCUACA | 14.9 nM | 17.9 nM |  | 
CAGCCCUGAGGAUAUCCCUACUCGCACAUGAGGAUCACCCAUGUCCUCCUCCGGGCUUCGGGAGAAGGCAGGUCUC | 22.4 nM | 93.5 nM |  | 
AGUAAGAUGCAGAAGGUGUUAGCUAGAGCUACGACAUGAGGAUCACCCAUGUACUCAAAACCGUACAAGGAUAUGCAUCUUACA |  |  | 9.55 nM | 6.26 nM
GGUCCUCUGGUGAGGAUAUCUACCCAGGCAGCUGGAGAGAAGGCACAUGAGGAUCACCCAUGUAGCAGAAAACC | 9.98 nM | 17 nM |  | 
